This is an account of results in ChEMBL document CHEMBL3526116, “Toxicological evaluation of acyl glucuronides of nonsteroidal anti-inflammatory drugs using human embryonic kidney 293 cells stably expressing human UDP-glucuronosyltransferase and human hepatocytes” (Drug Metab Dispos, 2011).

Some results are limits rather than exact numbers.

Series [1] deals with HEK293. Nature of the series: Cytotoxicity against HEK293 cells expressing UGT assessed as LDH leakage at 1 mM after 6 to 24 hrs by spectrophotometric analysis relative to total cell LDH level. The format is ADME, cell-based. The settings on record: human, hek293, 1000 µM. The essentials: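 Stable UGT-expressing or mock HEK293 lines in DMEM with 0.5% FBS, 2 x 10^4 cells/well, drug for 6, 12 or 24 h. LDH released into medium read at 490 nm (690 nm reference); percentage calculated against maximum release from control cells lysed with 1% Triton X-100.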
In general terms: Release of lactate dehydrogenase indicates damage to the cell membrane.

For series [2], the system named is Hepatocyte. As to the kind of experiment: Cytotoxicity against human hepatocytes assessed as decrease in cell viability by measuring intracellular ATP content at 1 mM measured at 6 hrs by CellTiter-Glo luminescent assay in absence of acyl glucuronidation inhibitor (-)-borneol. The class given is cell-based. The settings on record: 1000 µM. The method in brief: (§1)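 Human hepatocytes (pooled, cryopreserved), 2 × 10^4 cells/well on collagen in HCM with 0.5% FBS and 10 nM estradiol; 30-min preincubation ± 1 mM (-)-borneol, then drug 6 h. Intracellular ATP measured by CellTiter-Glo luminescence, percent of control cells. Triplicates, mean ± SD.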
For orientation: Cellular ATP, detected with luciferase, serves as a proxy for viable cell number.

In series [3] the test system is HEK293. As to the kind of experiment: Cytotoxicity against mock transfected HEK293 cells assessed as decrease in cell viability at 1 mM by MTT assay. The note with it: human, hek293, 1000 µM; TDE = time-dependent effect. The class given is cell-based.
Series [4] has as its system HEK293. As to the kind of experiment: Cytotoxicity against HEK293 cells expressing UGT1A4 assessed as decrease in cell viability by measuring intracellular ATP content at 1 mM by CellTiter-Glo luminescent assay. The class given is ADME, cell-based. The note with it: human, hek293, 1000 µM; TDE = time-dependent effect. The method in brief:
(§2)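 UGT1A3 or UGT1A4 stable HEK293 cells, 2 x 10^4 cells/well in 0.1 mL DMEM with 0.5% FBS, drug for 6, 12 or 24 h. Viability from intracellular ATP via CellTiter-Glo luminescence, expressed as percent of control cells. Mean ± SD of triplicates.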

The target of series [5] is T1, UDP-glucuronosyltransferase 1A4 (Homo sapiens, UniProt P22310).
T1 sequence (P22310 whole entry): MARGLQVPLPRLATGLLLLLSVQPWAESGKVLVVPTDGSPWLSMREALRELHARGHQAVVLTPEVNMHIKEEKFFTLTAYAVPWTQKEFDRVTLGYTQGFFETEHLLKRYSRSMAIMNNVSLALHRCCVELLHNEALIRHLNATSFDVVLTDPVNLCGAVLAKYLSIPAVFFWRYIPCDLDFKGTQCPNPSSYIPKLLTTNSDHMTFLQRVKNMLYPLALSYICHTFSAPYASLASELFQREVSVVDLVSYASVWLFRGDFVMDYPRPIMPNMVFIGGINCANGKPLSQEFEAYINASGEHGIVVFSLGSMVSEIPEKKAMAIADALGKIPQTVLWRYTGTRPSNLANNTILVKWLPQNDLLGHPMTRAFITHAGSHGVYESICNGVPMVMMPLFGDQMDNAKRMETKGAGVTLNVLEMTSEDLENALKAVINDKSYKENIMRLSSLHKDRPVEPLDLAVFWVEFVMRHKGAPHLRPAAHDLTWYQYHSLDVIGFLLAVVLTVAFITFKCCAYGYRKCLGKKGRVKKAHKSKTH
As to the kind of experiment: Activity of human UGT1A4 expressed in HEK293 cells assessed as enzyme-mediated ibuprofen acyl-beta-D-glucuronide formation at 1 mM measured at 24 hrs by LC-MS/MS analysis. The class given is ADME, cell-based. The note with it: hek293, 24 h, 1000 µM. The essentials: (§3)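 HEK293 stably expressing human UGT1A4, 2 x 10^5 cells/well in DMEM with 0.5% FBS, drug exposure 6–24 h, DMSO ≤0.1% final. Acyl glucuronide in cell fraction and medium measured by LC-MS/MS after methanol/acetic acid (100:1) precipitation and centrifugation. Triplicate determinations.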

Series [6] has as its system HEK293. As to the kind of experiment: Cytotoxicity against HEK293 cells expressing UGT1A3 assessed as decrease in cell viability at 1 mM by MTT assay. The format is ADME, cell-based. The settings on record: human, hek293, 1000 µM; TDE = time-dependent effect. (Tetrazolium assays rely on reduction of a dye to a coloured formazan, in cell work by metabolically active cells.)

The subject of series [7] is Hepatocyte. As to the kind of experiment: Cellular uptake in human hepatocytes at 1 mM measured at 6 hrs by LC-MS/MS analysis in presence of acyl glucuronidation inhibitor (-)-borneol. The format is ADME, cell-based. The note with it: 1000 µM. The essentials: (§4)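 Cryopreserved pooled human hepatocytes on collagen-coated wells, 2 × 10^5 cells/well in HCM medium with 0.5% FBS, preincubated 30 min with or without 1 mM (-)-borneol, then drug for 6 h; DMSO ≤0.2% final. Parent drug in cell fraction measured by LC-MS/MS after methanol/acetic acid extraction. Mean ± SD of triplicates.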

Series [8] has as its system HEK293. As to the kind of experiment: Cytotoxicity against HEK293 cells expressing UGT assessed as decrease in cell viability at 1 mM measured up to 72 hrs by MTT assay. The format is ADME, cell-based. The settings on record: human, hek293, 72 h, 1000 µM. The method in brief: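 Mock and UGT1A3/UGT1A4 stable HEK293 cells given drug for up to 72 h; viability measured by WST-8-based MTT assay.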

Series [9] addresses T2, UDP-glucuronosyltransferase 1A3 (Homo sapiens, UniProt P35503).
T2 sequence (P35503 whole entry): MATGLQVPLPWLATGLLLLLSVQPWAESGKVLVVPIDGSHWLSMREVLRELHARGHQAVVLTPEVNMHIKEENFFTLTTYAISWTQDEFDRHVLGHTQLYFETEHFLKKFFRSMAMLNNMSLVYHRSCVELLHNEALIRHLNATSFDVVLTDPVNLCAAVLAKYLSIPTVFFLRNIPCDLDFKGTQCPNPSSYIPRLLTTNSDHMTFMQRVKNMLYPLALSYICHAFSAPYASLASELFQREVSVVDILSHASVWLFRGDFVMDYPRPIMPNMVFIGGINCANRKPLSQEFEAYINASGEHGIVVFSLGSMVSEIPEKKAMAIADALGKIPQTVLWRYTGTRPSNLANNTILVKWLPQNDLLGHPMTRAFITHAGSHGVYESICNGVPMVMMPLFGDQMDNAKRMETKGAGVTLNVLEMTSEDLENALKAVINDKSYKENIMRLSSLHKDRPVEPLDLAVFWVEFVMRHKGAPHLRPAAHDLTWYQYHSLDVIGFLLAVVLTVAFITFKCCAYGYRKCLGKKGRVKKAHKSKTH
As to the kind of experiment: Activity of human UGT1A3 expressed in HEK293 cells assessed as enzyme-mediated ibuprofen acyl-beta-D-glucuronide formation at 1 mM measured at 24 hrs by LC-MS/MS analysis. The class given is ADME, cell-based. The settings on record: hek293, 24 h, 1000 µM. The method in brief: (§5)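 HEK293 stably expressing human UGT1A3 (G418-selected), 2 x 10^5 cells/well in 1 mL DMEM with 0.5% FBS, exposed immediately to drug for 6, 12 or 24 h; DMSO ≤0.1% final. Cells and medium separated by centrifugation, cell fraction resuspended in PBS; aliquots mixed 1:1 with methanol/acetic acid (100:1), spun, supernatant analysed by LC-MS/MS. Triplicate determinations, mean ± SD.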

Series [10] deals with Hepatocyte. Nature of the series: Cytotoxicity against human hepatocytes assessed as decrease in cell viability by measuring intracellular ATP content at 1 mM measured at 6 hrs by CellTiter-Glo luminescent assay in presence of acyl glucuronidation inhibitor (-)-borneol. The class given is cell-based. The note with it: 1000 µM. The essentials: as §1
Series [11] concerns HEK293. As to the kind of experiment: Cytotoxicity against HEK293 cells expressing UGT1A4 assessed as decrease in cell viability at 1 mM by MTT assay. The class given is ADME, cell-based. The settings on record: human, hek293, 1000 µM; TDE = time-dependent effect.
Series [12] deals with HEK293. As to the kind of experiment: Genotoxicity in HEK293 cells expressing UGT1A3 assessed as DNA strand breaks at 1 mM after 24 hrs by comet assay. The format is toxicity, cell-based. The note with it: human, hek293, 24 h, 1000 µM. The method in brief:
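Alkaline comet assay: HEK/UGT1A3 cells seeded 24 h before, treated 24 h in DMEM with 0.5% FBS (vehicle 0.1% DMSO; MMS 0.1 mM positive control). Cells embedded in LMP agarose, lysed 1 h at 4°C at pH 10, unwound 30 min in NaOH/EDTA, electrophoresed 300 mA 20 min, ethidium-stained; tail moment scored on 150-180 comets over >3 experiments, median (IQR).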

Series [13] concerns Hepatocyte. As to the kind of experiment: Cellular uptake in human hepatocytes at 1 mM measured at 6 hrs by LC-MS/MS analysis in absence of acyl glucuronidation inhibitor (-)-borneol. The class given is ADME, cell-based. The note with it: 1000 µM. The method in brief:
as §4

Series [14] has as its system HEK293. Nature of the series: Cytotoxicity against HEK293 cells expressing UGT1A3 assessed as decrease in cell viability by measuring intracellular ATP content at 1 mM by CellTiter-Glo luminescent assay. The class given is ADME, cell-based. The note with it: human, hek293, 1000 µM; TDE = time-dependent effect. The essentials:
as §2

Series [15] concerns Hepatocyte. As to the kind of experiment: Cytotoxicity against human hepatocytes assessed as decrease in cell viability at 1 mM measured at 6 hrs […] in presence of acyl glucuronidation inhibitor (-)-borneol. The note with it: 1000 µM. The class given is cell-based.
Series [16] relates to HEK293. Nature of the series: Cytotoxicity against mock transfected HEK293 cells assessed as decrease in cell viability by measuring intracellular ATP content at 1 mM by CellTiter-Glo luminescent assay. The note with it: human, hek293, 1000 µM; TDE = time-dependent effect. The class given is cell-based. The essentials:
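Mock-transfected HEK293 cells seeded at 2 x 10^4 cells/well in DMEM with 0.5% FBS, drug added at once and incubated 6, 12 or 24 h. Viability read either by WST-8 (CCK-8) formazan absorbance at 450 nm or by intracellular ATP luminescence (CellTiter-Glo), as percent of control cells; mean ± SD of triplicates. Final DMSO ≤0.1%.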

The target of series [17] is T1, UDP-glucuronosyltransferase 1A4. As to the kind of experiment: Activity of human UGT1A4 expressed in HEK293 cells assessed as enzyme-mediated ketoprofen acyl-beta-D-glucuronide formation at 1 mM measured at 24 hrs by LC-MS/MS analysis. The class given is ADME, cell-based. The settings on record: hek293, 24 h, 1000 µM. The method in brief: as §3
Series [18] addresses T2, UDP-glucuronosyltransferase 1A3. Nature of the series: Activity of human UGT1A3 expressed in HEK293 cells assessed as enzyme-mediated ketoprofen acyl-beta-D-glucuronide formation at 1 mM measured at 24 hrs by LC-MS/MS analysis. The format is ADME, cell-based. The note with it: hek293, 24 h, 1000 µM. The method in brief:
as §5

Consider `CC(C)Cc1ccc(C(C)C(=O)O)cc1` (configuration not stated) [IBUPROFEN], for which the Activity in the series with HEK293 [1] is less than 5.4%; in the series with Hepatocyte [2], “Toxic”; with HEK293 [3] it was “tde”; in the series on HEK293 [4], “tde”; in the series on HEK293 [6], “tde”; in the series on HEK293 [8], “Non-toxic”. For the same compound, the Activity result with Hepatocyte [10] was “Toxic”; in the series with HEK293 [11] it was “tde”; in the series with HEK293 [12], “Non-toxic”; in the series on HEK293 [14], “tde”; with Hepatocyte [15], “Toxic”; in the series on HEK293 [16] it was “tde”. Further, the Drug metabolism entry was “metabolite_not_detected” in [5] and “metabolite_detected” in [9]. Moreover, the Drug uptake result with Hepatocyte [7] and in the series on Hepatocyte [13] was “Active” in each case.

Regarding `CC(C(=O)O)c1cccc(C(=O)c2ccccc2)c1` (configuration not stated) [KETOPROFEN], the Activity with HEK293 [1] is listed as less than 5.4%; in the series with HEK293 [3], “tde”; with HEK293 [4], “tde”; in the series on HEK293 [6], “tde”; with HEK293 [8] it was “Non-toxic”; in the series on HEK293 [11], “tde”. The Activity entry in the series on HEK293 [12] is “Non-toxic”; in the series on HEK293 [14] it was “tde”; in the series on HEK293 [16], “tde”. In addition, the Drug metabolism entry is reported as “metabolite_not_detected” in [17] and “metabolite_detected” in series [18].
